Bioassay records: PubChem, several laboratories
Most compounds without a hit are left out; they make up all but 7.2% or so of the library.
HEK293 NFkB inh – inhibitors of the PMA/ionomycin-induced NF-kB reporter in HEK293 cells; HEK-293 NF-kB luciferase reporter, luminescence; inhibition, % at 3 µM; hit rate 0.21% among 62,000; AID 465;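 active = inhibition above the mean of all tested compounds plus 3 SD, cut at about 40% in these data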;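 note: 0% = stimulated DMSO wells and 100% = 10 µM reference inhibitor 5653914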
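System: NF-kB luciferase reporter HEK-293 cells | Replication: Single test | Control set: DMSO vs reference inhibitor | Evaluation: % inhibition | Schedule: 1 h pretreatment, 16 h stimulation, 37 °C | Probe or stimulus: PMA with ionomycin | Compound dosing: One dose, 3 µM | Detection: Luciferase luminescence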
hDAT+cocaine – changed human dopamine transporter uptake under cocaine IC80; B-score at 10 µM; hit rate 1.3% among 110,000; LLC-PK1 hDAT cells, [14C]-dopamine uptake with cocaine IC80; actives deviate in either direction; Q01959;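 active = Z score or B-score, a plate-position-corrected score, falls beyond the plate's 99.7% confidence bounds, in either direction; inactive = both scores lie inside the 99.7% bounds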;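 note: scored against the spread of the other compound wells on the same plate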
M1 antag – blocks the rat M1 muscarinic receptor response to acetylcholine | P08482 | CHO-M1 cells, Fluo-4 calcium, ACh EC80 antagonist mode; hits give low values | B-score at 10 µM | hit rate 3.4% among 64,000 | AID 628;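 active = calcium fluorescence response, raw or row-and-column corrected B-score, differing from the plate sample mean either way at a set confidence level, mostly lower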
Target sequence (P08482 whole entry, looked up): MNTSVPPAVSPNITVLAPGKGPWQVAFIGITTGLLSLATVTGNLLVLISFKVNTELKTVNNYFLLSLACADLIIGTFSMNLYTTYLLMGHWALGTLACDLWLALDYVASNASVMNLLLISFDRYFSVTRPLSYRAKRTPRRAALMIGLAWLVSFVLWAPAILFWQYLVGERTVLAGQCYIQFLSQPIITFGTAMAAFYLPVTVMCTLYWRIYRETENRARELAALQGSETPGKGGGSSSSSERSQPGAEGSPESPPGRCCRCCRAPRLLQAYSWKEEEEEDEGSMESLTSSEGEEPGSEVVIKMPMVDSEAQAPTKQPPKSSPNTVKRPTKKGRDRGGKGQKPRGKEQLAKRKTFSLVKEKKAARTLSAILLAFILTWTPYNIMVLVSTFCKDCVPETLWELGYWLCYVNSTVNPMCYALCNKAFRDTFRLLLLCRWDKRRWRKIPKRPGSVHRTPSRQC
D1 allo mod – allosteric modulators of human D1 dopamine receptor. HEK293 D1, CRE-luciferase, dopamine EC30 potentiation; actives deviate in either direction. B-score at 10 µM. hit rate 5.9% among 58,000;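 active = luminescence count or its row- and column-corrected plate score outside the 99.7% band of the plate's sample wells, on either side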
BAP1 inh – inhibitors of human BAP1 deubiquitinase. Q92560. recombinant BAP1, Ub-AMC hydrolysis fluorescence kinetic; hits give low values. calls only at 20 µM. hit rate 0.48% among 72,000;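 active = activity remaining at or below 50% of control, provided the compound also passes the data quality filters; inactive = the rest, including low values that fail the filters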;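 note: 100% = DMSO wells rate and 0% = substrate alone blank rate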
M1 agonist – agonists of M1 muscarinic receptor. CHO-M1 cells, Fluo-4 calcium fluorescence, agonist mode; hits give high values. B-score at 10 µM. hit rate 3% among 64,000;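 active = fluorescence rise, raw or as B-score row- and column-corrected plate score, outside the 99.7% band of its plate's samples, either direction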
M1 antag conf – M1 muscarinic receptor (rat) antagonism, confirmed | shares compounds with M1 antag | CHO-M1 cells, Fluo-4 calcium, ACh EC80 antagonism; hits give low values | calcium response (max-min fluorescence) at 10 µM | hit rate 43% among 1,700;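 active = calcium response below the same-plate mean of wells given acetylcholine alone at its 80%-effect dose, minus 3 SD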;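 note: raw fluorescence intensity difference in arbitrary instrument units and not normalized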
mGluR4 antag – mGluR4 (human) activity, M1 antagonist secondary assay. CHO-mGluR4 calcium flux, Fluo-4 fluorescence, glutamate EC80; hits give low values. shares compounds with M1 antag. fluorescence response (max-min) at 10 µM. AID 678. hit rate 0.9% among 1,700;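 active = fluorescence response below the plate's average for near-maximal glutamate wells, less 3 SD of those wells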;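 note: raw unnormalized fluorescence span taken in the window right after glutamate addition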
* marks the source's active call; other numbers are inactive results; i = inactive; . = not tested or not shown.

SMILES | HEK293 NFkB inh | hDAT+cocaine | M1 antag | D1 allo mod | BAP1 inh | M1 agonist | M1 antag conf | mGluR4 antag
COC(=O)C1=C(C)N(C)C(=S)NC1c1cccc(OC)c1 (centres undefined) | . | . | . | . | i | . | . | .
Cc1cc(C(=O)CSc2nnnn2C)c(C)n1CCc1ccc(F)cc1 | 7 | -0.98 | -2.1* | . | . | -0.92 | 644 | 231
O=C(NCc1ccc(F)cc1)c1cc(-c2ccco2)on1 | -3 | 0.99 | -3.9* | 1.2 | i | -0.73 | 673 | 177
COc1cc(-c2nc(S(=O)(=O)c3ccc(Cl)cc3)c(N3CCOCC3)o2)cc(OC)c1OC | 13 | 0.18 | -0.5 | 3 | i | -0.49 | . | .
c1ccc2c(c1)nnn2Cc1nnc2sc(-c3ccncc3)nn12 | 14 | 0.048 | -0.024 | 0.17 | i | 0.014 | . | .
CC(C)c1nc2oc3c(N4CCNCC4)ncnc3c2c2c1CCC2 | 9 | . | -2.9* | -1.9 | i | -1 | 292* | 243
COc1cc(NS(=O)(=O)c2ccc(NC(=O)c3ccccc3OC)cc2)nc(OC)n1 | . | . | . | . | i | . | . | .
CC(CCN(C)C)OC(=O)c1ccc(C(C)c2ccccc2)o1 (centres undefined) | 2 | -0.076 | -4.4* | -3.2* | i | 0.25 | 349* | 223
COc1ccc(NC(=O)c2cc3ccccc3oc2=Nc2ccccc2Cl)cc1 | . | . | . | . | i | . | . | .
COC(=O)c1[nH]c2ccc(C)cc2c1NC(=O)CCN1CCN(Cc2ccc3c(c2)OCO3)CC1 | 0 | 0.87 | -20* | 0.75 | . | -0.024 | 38* | 226
Cc1cccn2c(=O)c3cc(C(=O)NCCCN4CCCC4=O)n(C)c3nc12 | 4 | 0.17 | -3.1* | 3 | . | 0.13 | 615* | 198
CCN(CC)c1ccc(C2C(C(=O)OCCOC(C)C)=C(C)NC3=C2C(=O)CCC3)cc1 (centres undefined) | 3 | 2.4 | -11* | -0.56 | i | -0.059 | 144* | 236
Cc1cccn2c(=O)c3cc(C(=O)NCc4ccccc4)c(=N)n(CCCN4CCOCC4)c3nc12 | 13 | . | -3.3* | 0.015 | . | 1.1 | 337* | 195
Cc1nc2c(=O)[nH]ccc2[nH]1 | . | . | . | . | i | . | . | .
COc1cc2c(C(=O)NCCCN3CC(C)CC(C)C3)cn(CC(C)C)c(=O)c2cc1OC (centres undefined) | 9 | -0.15 | -2.5* | . | . | -0.13 | 499* | 238
NCCCCCc1nnc(SCc2cccc(Cl)c2)o1 | 4 | -0.33 | -5.2* | -1.6 | i | -0.35 | 415* | 282
COc1ccccc1C=Nc1ccccc1Sc1c(C)n[nH]c1C | . | . | . | . | i | . | . | .
O=C(Cn1cc(/C=N/O)c2ccccc21)N1CCOCC1 | 16 | -1.5 | -2.2* | -0.069 | i | -0.67 | 669 | 264
CN(CCNC(=O)c1cc2c(=O)n(C)c3ccccc3c2n1C)Cc1ccccc1 | 8 | 0.98 | -3.8* | 0.32 | i | 0.56 | 512 | 208
O=c1oc2ccccc2c(N2CCN(c3ccccc3)CC2)c1[N+](=O)[O-] | . | . | . | . | i | . | . | .
COc1ccc(OC(C)=O)c(C2c3cc(OC)c(OC)cc3CCN2C(C)=O)c1 (centres undefined) | 10 | -0.26 | 0.81 | 4 | i | 1.3 | . | .
Cc1ccc2nc(-c3cc(N)cc(N)c3)oc2c1 | . | 1.1 | . | . | . | . | . | .
Cc1cc(C)cc(-c2nnc(SCC(=O)NCc3cccs3)o2)c1 | 22 | 0.12 | -0.012 | 0.25 | i | -0.94 | . | .
O=C(CCS(=O)(=O)c1cccc2nsnc12)N1CCN(Cc2ccc3c(c2)OCO3)CC1 | -4 | 0.16 | -2.5* | 1 | i | -0.51 | 473 | 221
CCc1ccc(-c2ccc(C(=O)Oc3ccccc3)cc2)nc1 | . | . | . | . | i | . | . | .
SMILES | HEK293 NFkB inh | hDAT+cocaine | M1 antag | D1 allo mod | BAP1 inh | M1 agonist | M1 antag conf | mGluR4 antag
COCCn1c(Sc2nc(C)cs2)nc2c1c(=O)[nH]c(=O)n2C | -3 | 0.049 | -4.1* | . | i | -0.72 | 658 | 223
COc1ccc(CCNS(=O)(=O)c2cccc(C)c2)cc1OC | . | 1.2 | . | . | . | . | . | .
Cc1nn(C)cc1/C=N/O | . | -0.32 | -0.1 | -0.6 | i | 0.034 | . | .
CCOC(=O)N1CCN(C(=O)c2ccc3c(c2)sc2nc(-c4ccccc4)cn23)CC1 | -20 | 0.79 | -2.9* | . | i | 3.1 | 397* | 292
COc1ccc(OC)c(S(=O)(=O)N2CCN(C34CC5CC(CC(C5)C3)C4)CC2)c1 | 18 | -0.016 | -4.6* | 0.022 | i | -0.39 | 477* | 230
COCCn1c(=N)c(C(=O)NCCc2ccccc2)cc2c(=O)n3cccc(C)c3nc21 | 4 | 0.63 | -4.7* | -0.091 | . | -0.082 | 194* | 236
Oc1c(CN2CCN(c3ccccn3)CC2)cc(Cl)c2cccnc12 | 21 | -0.18 | -1.9* | -1.5 | . | -3.1 | 577 | 271
CCCNC(=O)c1c(NC(=O)c2ccccc2C)sc2c1CCC2 | . | . | . | . | i | . | . | .
O=c1c(-c2cc3ccccc3o2)[n+]([O-])c2ccccc2n1OCc1ccccn1 | . | 0.71 | . | . | . | . | . | .
N#C/C(C(=O)c1ccccc1)=C1/CCCCCN1 | -41 | -0.042 | -2.4* | 0.048 | i | 0.57 | 525 | 259
CCCCn1c(=O)n(Cc2cccc(F)c2)c(=O)c2c1ncn2Cc1ccco1 | 3 | -0.029 | -1.5* | 2.9 | i | 0.33 | 515 | 213
Cc1ccc(NC(=O)CS(=O)CC(=O)NC2CCN(Cc3ccccc3)CC2)c(C)c1 (centres undefined) | 4 | 0.074 | -7.8* | . | i | 0.21 | 645 | 241
O=C(Cn1ccc2ccccc2c1=O)N1CCN(Cc2ccc3c(c2)OCO3)CC1 | 6 | 0.55 | -2.8* | 0.67 | i | 0.07 | 570 | 181
CCCCn1c(=O)[nH]c(=O)c2c1nc(COc1ccc(C#N)cc1)n2CCC | 21 | -0.11 | -0.73 | 0.52 | i | -0.82 | . | .
COC(=O)/C=c1/s/c(=C(\C#N)C(=O)NCc2ccco2)n(-c2ccccc2)c1=O | . | -1.1 | -2.2* | . | i | 0.78 | 669 | 218
COC(=O)c1[nH]c2cccc(OC)c2c1NC(=O)CCN1CC(C)CC(C)C1 (centres undefined) | 24 | -0.11 | -3.4* | . | i | 0.59 | 584 | 266
OCCN1CCN(Cc2cccc(Oc3ccc(Cl)cc3)c2)CC1 | 10 | 0.74 | -2.9* | -0.74 | i | -1 | 378* | 187
COc1ccc(NC(=O)c2cccc([N+](=O)[O-])c2)c([N+](=O)[O-])c1 | . | . | . | . | i | . | . | .
CCN1C(=O)c2cccc3c(NS(=O)(=O)c4ccc([N+](=O)[O-])cc4)ccc1c23 | . | . | . | . | i | . | . | .
